# UBC13 inh: human UBC13 polyubiquitination inhibition; P61088; UBC13 polyubiquitin chain formation, TR-FRET; inhibition, % at 20 µM; 330,000 tested, 0.47% active; AID 485273; in the data active means inhibition above about 45%, passing the limit was not always enough
# SENP8 block-1: inhibitors of human SENP8 protease; inhibition, % at 20 µM; 360,000 tested, 0.64% active; recombinant SENP8, Nedd8 substrate fluorescence; in the data active means inhibition mostly above about 40%, no sharp cut-off; inactive means mostly below about 27%
# Apaf-1 inh: blocks human Apaf-1 apoptosome activity; reconstituted apoptosome caspase-3 activity, DEVD-Rh110 fluorescence; inhibition, % at 20 µM; 330,000 tested, 0.71% active; AID 489030; active means inhibition of at least 40% at 20 µM;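 further: plate controls were DMSO wells for no effect and DEVD-CHO caspase inhibitor wells for full effect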
#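 System – cell-free apoptosome with Apaf-1, procaspase-3 and caspase-9 · Buffer or medium – pH 7.5 Hepes buffer with CHAPS, BSA, DTT · Also added – cytochrome c with DEVD-Rh110 · Times – 30 min compound preincubation, 50 min activation, room temperature · Technique – Rh110 fluorescence intensity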
# SENP6 block: SENP6 protease inhibition; Q9GZR1; Recombinant SENP6 catalytic domain, aminoluciferin luminescence; 330,000 tested, 1.8% active; inhibition, % at 10 µM;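 active means inhibition above about 50% at the single tested dose, limit read from the data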;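 further: plate controls were DMSO wells with enzyme for no effect and DMSO wells lacking enzyme for full effect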
# Target sequence (Q9GZR1 628-1112 limits assumed): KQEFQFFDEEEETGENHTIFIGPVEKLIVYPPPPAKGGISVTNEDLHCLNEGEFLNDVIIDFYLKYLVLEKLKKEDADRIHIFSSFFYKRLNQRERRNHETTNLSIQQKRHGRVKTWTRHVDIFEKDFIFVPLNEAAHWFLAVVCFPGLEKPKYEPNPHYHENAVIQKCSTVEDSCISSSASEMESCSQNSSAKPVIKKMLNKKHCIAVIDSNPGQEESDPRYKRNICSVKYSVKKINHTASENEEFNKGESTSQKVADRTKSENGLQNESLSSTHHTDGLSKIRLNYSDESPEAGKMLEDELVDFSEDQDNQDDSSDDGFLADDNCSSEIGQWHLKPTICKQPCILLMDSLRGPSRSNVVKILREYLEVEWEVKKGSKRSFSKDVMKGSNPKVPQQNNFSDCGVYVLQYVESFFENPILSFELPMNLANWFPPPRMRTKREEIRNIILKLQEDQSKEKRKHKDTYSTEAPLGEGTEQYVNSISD
# SENP7 inh: inhibitors of human SENP7 protease | recombinant SENP7, Z-RLRGG-aminoluciferin luminescence, 40 min | inhibition, % at 5 µM | 330,000 tested, 1.5% active | AID 434973;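 active means inhibition above about 50% at the single test dose, limit read from the data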;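 further: plate controls were DMSO with enzyme for no effect and no enzyme buffer wells for full effect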
# SENP8 block-2: blocks the human protease SENP8; 330,000 tested, 1.2% active; purified SENP8, Z-RLRGG-aminoluciferin cleavage, luminescence; Q96LD8; inhibition, % at 10 µM; AID 2540; in the data active means inhibition above about 50%
# SENP8 confirm: confirmation of human SENP8 protease inhibitors; shares compounds with SENP7 inh; Recombinant SENP8, Z-RLRGG-aminoluciferin luminescence, 60 min; inhibition, % at 12.5 µM; 6,200 tested, 40% active; AID 488912;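 active means mean inhibition across replicates above about 50%, limit read from the data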
# SENP6 confirm: human SENP6 inhibition, confirmed | shares compounds with SENP7 inh | recombinant SENP6, Z-RLRGG-aminoluciferin luminescence | inhibition, % at 12.5 µM | 6,200 tested, 58% active | AID 488915
# SENP7 confirm: human SENP7 inhibition, confirmed; shares compounds with SENP7 inh; recombinant SENP7, Z-RLRGG-aminoluciferin luminescence, 40 min; inhibition, % at 12.5 µM; 6,200 tested, 69% active; AID 488917
# Casp3 SENP sel: selectivity test for SENP inhibitors: human caspase-3 inhibition. shares compounds with SENP7 inh. purified caspase-3, Z-DEVD-aminoluciferin luminescence, 60 min. inhibition, % at 12.5 µM. 6,200 tested, 60% active;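 active means mean inhibition above about 50%, limit read from the data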;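 further: plate controls were enzyme with DMSO for no effect and wells without caspase-3 for full effect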
# Luc interf: counter-screen for SENP inhibitors: luminescence interference; Pre-incubated SENP8/Z-RLRGG-aminoluciferin, luciferase luminescence interference; inhibition, % at 12.5 µM; shares compounds with SENP7 inh; 6,200 tested, 39% active;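 active means mean inhibition above about 50% when retested at one dose, limit read from the data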;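 further: plate controls were DMSO wells with completed reaction for no effect and substrate without enzyme for full effect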
# An asterisk follows results filed as active; . = not tested or not shown. An excerpt weighted towards active compounds, which were near 3% of everything screened.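 How the source made its calls, unless noted: active means mean inhibition above about 50% in the one-dose retest (limit read from the data); inactive means the rest.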
SMILES,UBC13 inh,SENP8 block-1,Apaf-1 inh,SENP6 block,SENP7 inh,SENP8 block-2,SENP8 confirm,SENP6 confirm,SENP7 confirm,Casp3 SENP sel,Luc interf
CCCCNC(=O)c1ccc2nc(CC)c(N(CC)CCN(C)C)n2c1,.,2,.,.,.,.,.,.,.,.,.
c1ccc2c(c1)Sc1cnccc1N2CC1CO1 (centres undefined),.,-290,.,.,.,.,.,.,.,.,.
Cc1cccc(NC(=O)c2cccc(S(=O)(=O)N(C)C3CCCCC3)c2)n1,.,9,.,.,.,.,.,.,.,.,.
COc1cccc(C(=O)Nc2cccc(SC)c2)c1,7,12,-6,79*,75*,55*,72*,72*,90*,65*,70*
Clc1ccc2nc(-c3ccc4c(c3)OCO4)cn2c1,12,-416,-7,75*,79*,78*,29,86*,70*,64*,11
O=C(Nc1ccc(-c2nc3ccccc3o2)cc1)C1CCCO1 (centres undefined),6,-292,-19,94*,91*,80*,91*,92*,100*,93*,48
O=C(Nc1nc2ccc(Br)cc2s1)c1ccco1,12,-76,0,75*,63*,58*,33,64*,90*,69*,30
COc1cccc(-c2nc3ccccc3s2)c1,4,-14,18,92*,96*,95*,96*,98*,102*,95*,95*
Cc1nnsc1NC(=O)OCc1ccccc1Cl,2,15,1,55*,-5,12,35,36,63*,37,44
COC(=O)[C@@]12C[C@@H](CC(=O)N3CCCCC3)C(=O)N(Cc3ccccc3)C1=CCC(C)(C)C2,.,15,.,.,.,.,.,.,.,.,.
COc1ccc2c(c1OC)C(=O)N1c3ccccc3SC21 (centres undefined),3,-307,6,50*,12,28,40,37,78*,58*,29
COC(=O)[C@@H](Cc1c[nH]c2ccccc12)NCc1cccc(B(O)O)c1,.,-13,.,.,.,.,.,.,.,.,.
Cn1c(/C(C#N)=C/c2ccncc2)nc2ccccc21,-5,-29,-14,-11,4,2,.,.,.,.,.
COC(=O)c1sccc1NC(=O)Cc1ccc(OC)cc1,7,13,-5,51*,42,23,49,44,79*,63*,58*
OC[C@@H]1CN(Cc2ccco2)C[C@H](n2cnc3c(Nc4ccccc4)ncnc32)O1,.,-106,.,.,.,.,.,.,.,.,.
COc1cc(C=C2C(=O)c3ccccc3C2=O)ccc1O,-211,18,0,-10,94*,93*,13,91*,97*,80*,61*
Cc1cccc(C)c1-n1nnnc1C1c2ccccc2C(=O)N1CCCN1CCOCC1 (centres undefined),.,12,.,.,.,.,.,.,.,.,.
O=C(O)CCCC(=O)Nc1ccc(N=Nc2ccccc2)cc1,-4,16,0,16,6,8,.,.,.,.,.
CC(C(=O)O)c1ccc(N2Cc3ccccc3C2=O)cc1 (centres undefined),4,-13,-11,54*,41,46,26,23,72*,78*,55*
CC(=O)Nc1ccc2c(c1)CCCC2,1,11,12,4,12,1,.,.,.,.,.
COC(=O)C[C@H]1C[C@H]2c3cc(NS(=O)(=O)c4cccc(OC)c4)ccc3O[C@H]2[C@@H](CO)O1,.,16,.,.,.,.,.,.,.,.,.
COc1cc(C(=O)Nc2ccc(S(=O)(=O)N3CCCCC3)cc2)ccc1OCC(=O)N1CCOCC1,.,-2,.,.,.,.,.,.,.,.,.
COc1ccccc1-c1noc(-c2ccccc2)n1,-3,17,8,92*,93*,87*,.,.,.,.,.

# Source: PubChem BioAssay
